The M2OR odorant receptor database

Legend:
Conditions in all cases: stereoisomer not certain
OR56A1 (Homo sapiens) = OR56A1 (Homo sapiens) (UniProt Q8NGH5)
Procedure, shortened: (§1)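 Assay methods differ from source to source, frequently being transient luciferase assays in mammalian cell lines. For each receptor–molecule pair, the label responsive (active) applies when the original authors judged the measured signal statistically different from baseline, and non-responsive (inactive) applies otherwise.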

OR56A3 (Homo sapiens) = OR56A3 (Homo sapiens) (UniProt Q8NH54)
Chain of OR56A3 (Homo sapiens) (Q8NH54 whole entry): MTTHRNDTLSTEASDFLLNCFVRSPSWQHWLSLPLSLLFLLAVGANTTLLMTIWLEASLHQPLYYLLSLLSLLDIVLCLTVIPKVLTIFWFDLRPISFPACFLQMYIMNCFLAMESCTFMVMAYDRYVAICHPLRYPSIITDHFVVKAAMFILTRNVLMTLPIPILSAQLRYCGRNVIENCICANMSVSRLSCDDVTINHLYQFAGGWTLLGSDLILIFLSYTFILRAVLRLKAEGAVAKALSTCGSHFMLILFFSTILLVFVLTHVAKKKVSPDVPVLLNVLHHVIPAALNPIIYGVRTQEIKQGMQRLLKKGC
Procedure, shortened: as §1

OR56A5 (Homo sapiens) = OR56A5 (Homo sapiens) (UniProt P0C7T3)
Chain of OR56A5 (Homo sapiens) (P0C7T3 whole entry): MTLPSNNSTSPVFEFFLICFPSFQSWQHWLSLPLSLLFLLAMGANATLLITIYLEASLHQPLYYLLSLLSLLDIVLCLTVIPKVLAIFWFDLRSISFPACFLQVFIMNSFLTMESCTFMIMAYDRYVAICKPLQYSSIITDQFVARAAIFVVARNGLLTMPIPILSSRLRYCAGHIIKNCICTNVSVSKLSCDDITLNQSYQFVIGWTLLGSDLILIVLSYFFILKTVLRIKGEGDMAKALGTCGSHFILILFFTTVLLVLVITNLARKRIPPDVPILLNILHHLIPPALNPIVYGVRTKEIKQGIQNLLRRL
Procedure, shortened: as §1

OR56B1 (Homo sapiens) = OR56B1 (Homo sapiens) (UniProt Q8NGI3)
Chain of OR56B1 (Homo sapiens) (Q8NGI3 whole entry): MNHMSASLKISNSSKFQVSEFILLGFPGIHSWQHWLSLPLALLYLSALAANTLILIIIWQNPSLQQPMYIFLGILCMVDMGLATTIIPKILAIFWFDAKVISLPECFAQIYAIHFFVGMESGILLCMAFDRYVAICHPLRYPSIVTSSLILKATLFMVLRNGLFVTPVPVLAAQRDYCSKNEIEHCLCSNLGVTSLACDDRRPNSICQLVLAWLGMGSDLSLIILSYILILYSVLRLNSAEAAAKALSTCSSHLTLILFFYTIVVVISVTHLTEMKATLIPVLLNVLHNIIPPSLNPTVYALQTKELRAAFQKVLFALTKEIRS
Procedure, shortened: as §1

OR56B4 (Homo sapiens) = OR56B4 (Homo sapiens) (UniProt Q8NH76)
Chain of OR56B4 (Homo sapiens) (Q8NH76 whole entry): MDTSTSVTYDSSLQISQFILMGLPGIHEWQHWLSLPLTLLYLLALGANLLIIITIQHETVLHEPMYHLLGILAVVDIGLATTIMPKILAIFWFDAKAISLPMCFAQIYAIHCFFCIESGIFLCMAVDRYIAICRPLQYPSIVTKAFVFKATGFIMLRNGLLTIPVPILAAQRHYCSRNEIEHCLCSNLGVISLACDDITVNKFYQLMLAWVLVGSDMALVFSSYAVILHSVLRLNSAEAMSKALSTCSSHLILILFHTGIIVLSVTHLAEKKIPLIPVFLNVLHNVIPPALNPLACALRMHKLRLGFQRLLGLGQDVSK
Procedure, shortened: as §1

OR5A1 (Homo sapiens) = OR5A1 (Homo sapiens) (UniProt Q8NGJ0)
Chain of OR5A1 (Homo sapiens) (Q8NGJ0 whole entry): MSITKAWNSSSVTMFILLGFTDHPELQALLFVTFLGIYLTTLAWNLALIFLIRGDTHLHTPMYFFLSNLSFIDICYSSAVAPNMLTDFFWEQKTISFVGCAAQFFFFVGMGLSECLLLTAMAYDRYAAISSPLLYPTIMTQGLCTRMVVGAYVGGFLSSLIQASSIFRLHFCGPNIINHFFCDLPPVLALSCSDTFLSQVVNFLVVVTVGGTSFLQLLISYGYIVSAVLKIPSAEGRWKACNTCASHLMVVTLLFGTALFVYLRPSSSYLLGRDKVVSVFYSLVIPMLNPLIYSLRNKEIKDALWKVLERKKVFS
Procedure, shortened: as §1

OR5A1 D183N = system: OR5A1 D183N
Chain of OR5A1 D183N (as listed by the source, stated change not applied): as the sequence (Q8NGJ0 whole entry) above, with D183N counted along it
Procedure, shortened: as §1

OR5A2 (Homo sapiens) = OR5A2 (Homo sapiens) (UniProt Q8NGI9)
Chain of OR5A2 (Homo sapiens) (Q8NGI9 whole entry): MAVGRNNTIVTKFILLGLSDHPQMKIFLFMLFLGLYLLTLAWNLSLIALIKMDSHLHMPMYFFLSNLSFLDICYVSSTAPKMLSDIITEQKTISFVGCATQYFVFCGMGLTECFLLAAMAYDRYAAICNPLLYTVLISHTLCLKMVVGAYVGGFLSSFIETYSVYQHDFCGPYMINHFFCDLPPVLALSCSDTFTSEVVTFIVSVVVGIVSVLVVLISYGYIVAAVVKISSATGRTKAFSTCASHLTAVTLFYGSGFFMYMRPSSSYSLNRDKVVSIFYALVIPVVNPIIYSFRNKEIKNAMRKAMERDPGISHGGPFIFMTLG
Procedure, shortened: as §1

OR52Z1P (Homo sapiens) = OR52Z1P (Homo sapiens) (UniProt P0C646)
Chain of OR52Z1P (Homo sapiens) (P0C646 whole entry): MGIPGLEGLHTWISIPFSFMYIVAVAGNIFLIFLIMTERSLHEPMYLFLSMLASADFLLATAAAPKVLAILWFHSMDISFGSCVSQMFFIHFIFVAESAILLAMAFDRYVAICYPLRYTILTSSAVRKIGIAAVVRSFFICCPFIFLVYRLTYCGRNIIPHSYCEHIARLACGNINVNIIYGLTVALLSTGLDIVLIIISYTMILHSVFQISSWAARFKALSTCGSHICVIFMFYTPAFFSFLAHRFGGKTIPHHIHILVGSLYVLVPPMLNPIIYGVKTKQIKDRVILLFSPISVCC
Procedure, shortened: as §1

OR56A4 (Homo sapiens) = OR56A4 (Homo sapiens) (UniProt Q8NGH8)
Chain of OR56A4 (Homo sapiens) (Q8NGH8 whole entry): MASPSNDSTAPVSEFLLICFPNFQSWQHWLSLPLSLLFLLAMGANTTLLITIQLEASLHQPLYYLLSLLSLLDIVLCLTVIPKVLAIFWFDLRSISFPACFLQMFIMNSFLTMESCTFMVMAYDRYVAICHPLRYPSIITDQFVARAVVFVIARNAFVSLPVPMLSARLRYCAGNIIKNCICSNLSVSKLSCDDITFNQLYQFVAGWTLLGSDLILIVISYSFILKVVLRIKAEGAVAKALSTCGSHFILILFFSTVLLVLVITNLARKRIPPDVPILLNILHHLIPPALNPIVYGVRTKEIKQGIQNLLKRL
Procedure, shortened: as §1

Measured: odorant receptor agonist call

Chain of OR56A1 (Homo sapiens) (Q8NGH5 whole entry): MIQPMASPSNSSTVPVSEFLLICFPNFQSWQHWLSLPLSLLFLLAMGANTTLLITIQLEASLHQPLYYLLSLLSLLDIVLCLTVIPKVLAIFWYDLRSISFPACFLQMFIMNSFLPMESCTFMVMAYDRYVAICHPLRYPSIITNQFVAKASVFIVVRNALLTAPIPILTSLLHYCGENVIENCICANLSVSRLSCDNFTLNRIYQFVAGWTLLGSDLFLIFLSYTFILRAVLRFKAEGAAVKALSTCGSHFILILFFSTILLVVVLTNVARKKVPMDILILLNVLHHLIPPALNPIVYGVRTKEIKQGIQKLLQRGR

C=CCOC(=O)Cc1ccccc1
inactive: OR56A1 (Homo sapiens) | OR56A3 (Homo sapiens) | OR56A5 (Homo sapiens) | OR56B1 (Homo sapiens) | OR56B4 (Homo sapiens) | OR5A1 (Homo sapiens) | OR5A1 D183N | OR5A2 (Homo sapiens)

Cc1c([N+](=O)[O-])c(C)c([N+](=O)[O-])c(C(C)(C)C)c1[N+](=O)[O-]
inactive: OR52Z1P (Homo sapiens) | OR56A1 (Homo sapiens) | OR56A3 (Homo sapiens) | OR56A4 (Homo sapiens) | OR56A5 (Homo sapiens) | OR56B1 (Homo sapiens) | OR56B4 (Homo sapiens) | OR5A1 (Homo sapiens) | OR5A2 (Homo sapiens)
